Experiment in all cases: FLIPR intracellular Ca2+, agonist mode
Assay type in all cases: cell-based

Experiment [1] concerns the target μ-opioid receptor (Homo sapiens, UniProt P35372). The conditions noted are these: stable HEK293T line. The procedure, abridged:
(§1)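 Human opioid receptor cDNA in pcDNA3.1(−), stably expressed in HEK293T cells grown in DMEM with 10% FBS. Test compound was dissolved in DMSO, diluted in FLIPR buffer and added automatically within 4 sec. Intracellular Ca2+ was monitored over 4 min (excitation 488 nm, emission 520 nm), and data were recorded as fluorescence (arbitrary units) versus time.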

Experiment [2] deals with κ-opioid receptor (Homo sapiens, UniProt P41145). The procedure, abridged:
as §1

The target of experiment [3] is δ-opioid receptor (Homo sapiens, UniProt P41143). In a few lines:
as §1

Molecules are shown by their SMILES. A value given as a limit tells only on which side of the number the result lay.

One may read the EC50 as the concentration needed to bring the measured effect to its halfway point. A lower EC50 goes with an effect from little substance.

Chain of μ-opioid receptor (P35372 whole entry): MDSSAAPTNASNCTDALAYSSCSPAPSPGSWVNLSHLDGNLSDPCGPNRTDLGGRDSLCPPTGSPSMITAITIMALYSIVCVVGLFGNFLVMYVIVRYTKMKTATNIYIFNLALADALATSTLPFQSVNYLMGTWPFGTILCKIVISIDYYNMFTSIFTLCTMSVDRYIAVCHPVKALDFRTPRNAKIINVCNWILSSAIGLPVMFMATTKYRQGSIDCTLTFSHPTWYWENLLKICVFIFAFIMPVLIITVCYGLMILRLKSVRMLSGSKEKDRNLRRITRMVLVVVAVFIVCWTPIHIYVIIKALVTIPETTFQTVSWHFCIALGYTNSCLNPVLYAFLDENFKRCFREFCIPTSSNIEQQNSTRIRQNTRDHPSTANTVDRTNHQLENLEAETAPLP
Chain of δ-opioid receptor (P41143 whole entry): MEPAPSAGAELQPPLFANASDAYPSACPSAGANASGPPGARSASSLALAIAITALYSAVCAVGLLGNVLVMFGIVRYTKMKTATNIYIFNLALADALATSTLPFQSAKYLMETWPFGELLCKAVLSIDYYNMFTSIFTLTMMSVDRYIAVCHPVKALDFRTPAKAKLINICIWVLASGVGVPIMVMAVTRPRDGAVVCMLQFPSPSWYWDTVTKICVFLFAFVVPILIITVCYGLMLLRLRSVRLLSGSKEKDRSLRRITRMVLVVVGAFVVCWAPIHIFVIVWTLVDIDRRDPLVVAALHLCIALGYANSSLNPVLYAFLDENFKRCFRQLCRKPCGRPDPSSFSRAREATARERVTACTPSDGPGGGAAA
Chain of κ-opioid receptor (P41145 whole entry): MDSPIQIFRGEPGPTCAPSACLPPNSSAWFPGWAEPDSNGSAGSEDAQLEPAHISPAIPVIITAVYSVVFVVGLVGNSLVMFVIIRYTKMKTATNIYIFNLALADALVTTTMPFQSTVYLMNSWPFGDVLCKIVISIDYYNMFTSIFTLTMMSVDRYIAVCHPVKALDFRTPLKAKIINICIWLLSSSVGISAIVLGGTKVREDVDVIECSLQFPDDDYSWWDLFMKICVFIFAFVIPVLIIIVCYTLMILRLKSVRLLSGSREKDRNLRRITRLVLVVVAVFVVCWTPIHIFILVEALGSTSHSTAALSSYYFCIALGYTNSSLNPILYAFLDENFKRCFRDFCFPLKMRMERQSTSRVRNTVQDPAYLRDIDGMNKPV

As to `COc1cc2c(cc1O)CC[n+]1cc3c(OC)c(OC)ccc3c(C)c1-2` [DHCB], in experiment [1], the “Opioid Agonist (EC50, μM) / μ” value is 100 (74~136) μM. The EC50 in experiment [2] and in experiment [3] was over 500 µM each time.

The record behind these values is article PMC3912990 (Current biology : CB, 2014).
